# Experimental data published in the M2OR odorant receptor database.
# Tests used:
# Conditions in all cases: stereoisomer not certain
# OR51L1 (Homo sapiens) = target: T1, OR51L1 (Homo sapiens) (UniProt Q8NGJ5)
# T1 sequence (whole entry): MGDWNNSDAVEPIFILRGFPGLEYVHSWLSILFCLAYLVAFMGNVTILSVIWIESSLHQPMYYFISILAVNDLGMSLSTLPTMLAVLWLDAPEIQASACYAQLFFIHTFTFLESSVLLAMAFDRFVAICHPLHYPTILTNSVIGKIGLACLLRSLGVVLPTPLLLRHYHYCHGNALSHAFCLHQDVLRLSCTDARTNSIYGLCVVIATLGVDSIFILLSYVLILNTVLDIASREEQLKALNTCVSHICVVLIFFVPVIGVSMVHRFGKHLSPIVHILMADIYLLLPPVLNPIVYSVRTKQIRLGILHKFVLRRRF
# In short: (§1)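 Whether a receptor–molecule pair is responsive (active) rests on the original authors' judgment that its measured signal was statistically different from baseline. Pairs without that judgment are non-responsive (inactive). Sources used varied assay methods, commonly transient luciferase assays in mammalian cell lines.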
# OR51I2 (Homo sapiens) = target: T2, OR51I2 (Homo sapiens) (UniProt Q9H344)
# T2 sequence (whole entry): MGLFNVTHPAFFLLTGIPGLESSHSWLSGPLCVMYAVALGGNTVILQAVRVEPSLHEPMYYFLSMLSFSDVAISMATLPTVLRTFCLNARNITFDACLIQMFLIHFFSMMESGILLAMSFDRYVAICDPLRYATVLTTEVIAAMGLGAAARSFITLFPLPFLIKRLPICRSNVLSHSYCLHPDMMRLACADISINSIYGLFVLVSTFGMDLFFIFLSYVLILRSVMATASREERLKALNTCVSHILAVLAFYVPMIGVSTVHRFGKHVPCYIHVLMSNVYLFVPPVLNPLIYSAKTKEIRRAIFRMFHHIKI
# In short: as §1
# OR51J1 (Homo sapiens) = target: T3, OR51J1 (Homo sapiens) (UniProt Q9H342)
# T3 sequence (whole entry): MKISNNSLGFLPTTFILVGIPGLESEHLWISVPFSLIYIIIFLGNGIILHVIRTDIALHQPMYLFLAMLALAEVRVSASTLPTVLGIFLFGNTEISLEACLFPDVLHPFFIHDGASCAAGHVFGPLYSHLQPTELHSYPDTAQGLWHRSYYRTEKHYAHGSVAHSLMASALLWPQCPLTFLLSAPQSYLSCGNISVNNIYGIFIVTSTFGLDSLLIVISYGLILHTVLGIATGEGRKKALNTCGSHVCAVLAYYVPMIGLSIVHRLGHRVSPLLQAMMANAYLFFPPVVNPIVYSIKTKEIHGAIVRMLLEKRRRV
# In short: as §1
# OR51M1 (Homo sapiens) = target: T4, OR51M1 (Homo sapiens) (UniProt Q9H341)
# T4 sequence (whole entry): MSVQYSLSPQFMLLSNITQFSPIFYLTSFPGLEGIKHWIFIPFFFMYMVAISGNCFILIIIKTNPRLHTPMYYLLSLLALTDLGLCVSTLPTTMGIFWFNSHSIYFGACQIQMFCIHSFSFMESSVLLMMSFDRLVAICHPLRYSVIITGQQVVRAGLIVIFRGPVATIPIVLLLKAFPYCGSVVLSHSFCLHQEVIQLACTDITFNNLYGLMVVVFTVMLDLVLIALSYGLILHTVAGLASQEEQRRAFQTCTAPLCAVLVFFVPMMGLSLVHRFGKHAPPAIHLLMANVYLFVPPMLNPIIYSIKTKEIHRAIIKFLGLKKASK
# In short: as §1
# OR51Q1 (Homo sapiens) = target: T5, OR51Q1 (Homo sapiens) (UniProt Q8NH59)
# T5 sequence (whole entry): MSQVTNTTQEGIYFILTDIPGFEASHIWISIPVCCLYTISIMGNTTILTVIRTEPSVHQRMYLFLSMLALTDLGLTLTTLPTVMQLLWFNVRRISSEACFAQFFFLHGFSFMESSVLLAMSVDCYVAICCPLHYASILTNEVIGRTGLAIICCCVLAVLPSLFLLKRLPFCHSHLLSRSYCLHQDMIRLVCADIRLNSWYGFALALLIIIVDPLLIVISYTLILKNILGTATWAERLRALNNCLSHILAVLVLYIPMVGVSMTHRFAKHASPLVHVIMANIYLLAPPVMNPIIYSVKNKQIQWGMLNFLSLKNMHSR
# In short: as §1
# OR51S1 (Homo sapiens) = target: T6, OR51S1 (Homo sapiens) (UniProt Q8NGJ8)
# T6 sequence (whole entry): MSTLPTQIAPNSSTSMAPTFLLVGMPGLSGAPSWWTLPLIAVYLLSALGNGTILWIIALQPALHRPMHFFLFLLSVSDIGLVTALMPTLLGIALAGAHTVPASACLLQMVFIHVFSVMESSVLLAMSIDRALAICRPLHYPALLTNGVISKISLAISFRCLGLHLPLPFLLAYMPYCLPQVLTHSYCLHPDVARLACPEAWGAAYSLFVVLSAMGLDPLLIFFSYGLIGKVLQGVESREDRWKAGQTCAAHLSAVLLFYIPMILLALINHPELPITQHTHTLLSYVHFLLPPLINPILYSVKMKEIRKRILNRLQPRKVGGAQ
# In short: as §1
# OR51V1 (Homo sapiens) = target: T7, OR51V1 (Homo sapiens) (UniProt Q9H2C8)
# T7 sequence (whole entry): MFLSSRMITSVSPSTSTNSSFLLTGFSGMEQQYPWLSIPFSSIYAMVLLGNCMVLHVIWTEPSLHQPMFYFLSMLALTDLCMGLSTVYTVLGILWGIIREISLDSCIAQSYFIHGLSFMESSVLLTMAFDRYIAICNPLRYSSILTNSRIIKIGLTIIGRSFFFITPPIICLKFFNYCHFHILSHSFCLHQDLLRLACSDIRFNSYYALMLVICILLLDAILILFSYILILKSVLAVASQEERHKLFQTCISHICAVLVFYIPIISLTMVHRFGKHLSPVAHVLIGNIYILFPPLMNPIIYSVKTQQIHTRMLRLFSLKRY
# In short: as §1
# OR52A1 (Homo sapiens) = target: T8, OR52A1 (Homo sapiens) (UniProt Q9UKL2)
# T8 sequence (whole entry): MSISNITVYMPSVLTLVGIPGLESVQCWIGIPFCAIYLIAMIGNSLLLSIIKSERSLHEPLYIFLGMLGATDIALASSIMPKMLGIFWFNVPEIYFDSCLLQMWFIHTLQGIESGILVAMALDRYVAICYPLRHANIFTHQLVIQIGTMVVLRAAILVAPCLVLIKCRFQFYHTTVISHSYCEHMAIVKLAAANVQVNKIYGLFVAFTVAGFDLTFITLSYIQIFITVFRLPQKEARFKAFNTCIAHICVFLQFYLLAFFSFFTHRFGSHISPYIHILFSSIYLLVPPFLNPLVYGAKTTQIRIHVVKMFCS
# In short: as §1
# OR52A5 (Homo sapiens) = target: T9, OR52A5 (Homo sapiens) (UniProt Q9H2C5)
# T9 sequence (whole entry): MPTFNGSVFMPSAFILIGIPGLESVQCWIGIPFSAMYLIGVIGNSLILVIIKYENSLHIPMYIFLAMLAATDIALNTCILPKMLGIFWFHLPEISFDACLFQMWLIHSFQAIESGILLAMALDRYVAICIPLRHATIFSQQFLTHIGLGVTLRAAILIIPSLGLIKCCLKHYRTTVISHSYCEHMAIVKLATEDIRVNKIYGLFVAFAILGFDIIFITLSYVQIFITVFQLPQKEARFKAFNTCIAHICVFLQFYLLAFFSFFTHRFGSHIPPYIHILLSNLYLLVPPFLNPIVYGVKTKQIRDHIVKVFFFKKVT
# In short: as §1
# OR52B2 (Homo sapiens) = target: T10, OR52B2 (Homo sapiens) (UniProt Q96RD2)
# T10 sequence (whole entry): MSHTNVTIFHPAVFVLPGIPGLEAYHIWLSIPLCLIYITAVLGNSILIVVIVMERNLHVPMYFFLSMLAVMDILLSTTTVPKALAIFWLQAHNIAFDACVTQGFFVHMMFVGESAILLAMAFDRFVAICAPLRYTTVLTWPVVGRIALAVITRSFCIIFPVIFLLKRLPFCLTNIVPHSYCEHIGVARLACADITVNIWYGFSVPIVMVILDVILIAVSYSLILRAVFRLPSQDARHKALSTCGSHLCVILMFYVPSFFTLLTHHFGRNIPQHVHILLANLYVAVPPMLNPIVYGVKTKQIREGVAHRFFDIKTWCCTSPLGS
# In short: as §1
# OR52B4 (Homo sapiens) = target: T11, OR52B4 (Homo sapiens) (UniProt Q8NGK2)
# T11 sequence (whole entry): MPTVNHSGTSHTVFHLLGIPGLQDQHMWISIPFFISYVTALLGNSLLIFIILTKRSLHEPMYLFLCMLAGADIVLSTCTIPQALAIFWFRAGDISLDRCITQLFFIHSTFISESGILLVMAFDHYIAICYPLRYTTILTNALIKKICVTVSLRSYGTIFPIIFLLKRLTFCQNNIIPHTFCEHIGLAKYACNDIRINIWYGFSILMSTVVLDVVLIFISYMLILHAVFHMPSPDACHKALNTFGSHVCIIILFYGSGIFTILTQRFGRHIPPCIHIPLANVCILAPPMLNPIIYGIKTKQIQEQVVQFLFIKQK
# In short: as §1
# OR52B6 (Homo sapiens) = target: T12, OR52B6 (Homo sapiens) (UniProt Q8NGF0)
# T12 sequence (whole entry): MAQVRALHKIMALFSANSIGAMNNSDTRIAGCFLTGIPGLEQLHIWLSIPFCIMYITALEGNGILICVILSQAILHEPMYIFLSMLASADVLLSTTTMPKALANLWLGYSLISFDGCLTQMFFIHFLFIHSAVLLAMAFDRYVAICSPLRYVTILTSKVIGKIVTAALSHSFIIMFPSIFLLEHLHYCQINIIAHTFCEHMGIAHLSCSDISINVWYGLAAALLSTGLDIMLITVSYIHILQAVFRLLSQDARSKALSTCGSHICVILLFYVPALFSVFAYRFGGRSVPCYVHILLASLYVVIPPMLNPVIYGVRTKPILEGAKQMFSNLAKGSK
# In short: as §1
# OR52D1 (Homo sapiens) = target: T13, OR52D1 (Homo sapiens) (UniProt Q9H346)
# T13 sequence (whole entry): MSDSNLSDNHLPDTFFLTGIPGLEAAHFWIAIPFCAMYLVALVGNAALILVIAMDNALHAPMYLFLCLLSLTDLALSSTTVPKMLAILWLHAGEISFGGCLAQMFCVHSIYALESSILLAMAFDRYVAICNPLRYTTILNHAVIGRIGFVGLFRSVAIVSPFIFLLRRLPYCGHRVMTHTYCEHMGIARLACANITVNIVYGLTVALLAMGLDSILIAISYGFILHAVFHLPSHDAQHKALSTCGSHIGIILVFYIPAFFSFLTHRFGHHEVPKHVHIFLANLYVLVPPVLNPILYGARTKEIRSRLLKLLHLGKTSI
# In short: as §1
# OR52E1 (Homo sapiens) = OR52E1 (Homo sapiens) (UniProt Q8NGJ3)
# OR52E1 (Homo sapiens), sequence (Q8NGJ3 whole entry): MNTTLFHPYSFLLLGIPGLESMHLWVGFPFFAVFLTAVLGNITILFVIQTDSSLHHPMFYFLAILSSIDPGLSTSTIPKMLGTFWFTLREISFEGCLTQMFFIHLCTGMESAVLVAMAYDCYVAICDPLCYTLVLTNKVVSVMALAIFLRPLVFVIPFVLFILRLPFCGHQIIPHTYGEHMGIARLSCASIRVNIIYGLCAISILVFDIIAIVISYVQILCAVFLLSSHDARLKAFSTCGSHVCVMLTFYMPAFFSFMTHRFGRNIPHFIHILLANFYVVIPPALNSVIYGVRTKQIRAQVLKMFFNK
# In short: as §1
# OR52E2 (Homo sapiens) = OR52E2 (Homo sapiens) (UniProt Q8NGJ4)
# OR52E2 (Homo sapiens), sequence (Q8NGJ4 whole entry): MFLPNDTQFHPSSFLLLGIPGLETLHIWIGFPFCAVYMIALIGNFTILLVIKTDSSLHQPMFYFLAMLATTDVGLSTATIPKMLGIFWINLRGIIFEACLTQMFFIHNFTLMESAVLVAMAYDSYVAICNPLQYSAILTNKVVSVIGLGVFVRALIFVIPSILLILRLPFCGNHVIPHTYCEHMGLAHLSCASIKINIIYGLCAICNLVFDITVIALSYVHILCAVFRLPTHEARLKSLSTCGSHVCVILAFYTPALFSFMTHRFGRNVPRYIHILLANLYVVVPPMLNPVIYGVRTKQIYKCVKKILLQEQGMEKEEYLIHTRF
# In short: as §1
# OR52E4 (Homo sapiens) = OR52E4 (Homo sapiens) (UniProt Q8NGH9)
# OR52E4 (Homo sapiens), sequence (Q8NGH9 whole entry): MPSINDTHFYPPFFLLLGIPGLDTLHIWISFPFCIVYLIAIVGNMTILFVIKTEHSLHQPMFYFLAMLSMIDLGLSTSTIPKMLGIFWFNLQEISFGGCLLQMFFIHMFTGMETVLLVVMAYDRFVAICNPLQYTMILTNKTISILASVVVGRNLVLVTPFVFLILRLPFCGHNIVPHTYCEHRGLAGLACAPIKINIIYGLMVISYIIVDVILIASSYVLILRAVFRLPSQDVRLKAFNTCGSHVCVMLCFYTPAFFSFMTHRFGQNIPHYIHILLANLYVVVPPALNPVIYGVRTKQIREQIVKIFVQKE
# In short: as §1
# OR52E6 (Homo sapiens) = OR52E6 (Homo sapiens) (UniProt Q96RD3)
# OR52E6 (Homo sapiens), sequence (Q96RD3 whole entry): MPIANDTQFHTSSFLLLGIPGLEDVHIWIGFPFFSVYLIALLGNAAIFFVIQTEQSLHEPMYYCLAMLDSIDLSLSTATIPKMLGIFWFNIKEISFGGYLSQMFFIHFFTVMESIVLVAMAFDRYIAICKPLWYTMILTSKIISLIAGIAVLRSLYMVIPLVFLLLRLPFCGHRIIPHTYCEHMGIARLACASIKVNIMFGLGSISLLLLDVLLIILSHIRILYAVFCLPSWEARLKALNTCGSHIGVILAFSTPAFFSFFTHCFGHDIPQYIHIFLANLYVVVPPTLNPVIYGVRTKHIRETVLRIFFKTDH
# In short: as §1
# 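Note: active if original authors judged signal statistically different from baseline.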
smiles,measurement,setting,value
CCCCCO,odorant receptor agonist call,OR51L1 (Homo sapiens),inactive
CC1=C(O)C(=O)OC1C (stereo not drawn),odorant receptor agonist call,OR51I2 (Homo sapiens),inactive
same,odorant receptor agonist call,OR51J1 (Homo sapiens),inactive
same,odorant receptor agonist call,OR51L1 (Homo sapiens),inactive
same,odorant receptor agonist call,OR51M1 (Homo sapiens),inactive
same,odorant receptor agonist call,OR51Q1 (Homo sapiens),inactive
same,odorant receptor agonist call,OR51S1 (Homo sapiens),inactive
same,odorant receptor agonist call,OR51V1 (Homo sapiens),inactive
same,odorant receptor agonist call,OR52A1 (Homo sapiens),inactive
same,odorant receptor agonist call,OR52A5 (Homo sapiens),inactive
same,odorant receptor agonist call,OR52B2 (Homo sapiens),inactive
same,odorant receptor agonist call,OR52B4 (Homo sapiens),inactive
same,odorant receptor agonist call,OR52B6 (Homo sapiens),inactive
same,odorant receptor agonist call,OR52D1 (Homo sapiens),inactive
same,odorant receptor agonist call,OR52E1 (Homo sapiens),inactive
same,odorant receptor agonist call,OR52E2 (Homo sapiens),inactive
same,odorant receptor agonist call,OR52E4 (Homo sapiens),inactive
same,odorant receptor agonist call,OR52E6 (Homo sapiens),inactive
c1ccccc1,odorant receptor agonist call,OR51L1 (Homo sapiens),inactive
O=C1CCOc2ccccc21,odorant receptor agonist call,OR51L1 (Homo sapiens),inactive
CCCCOC=O,odorant receptor agonist call,OR51L1 (Homo sapiens),inactive
CCC1OC(=O)C(O)=C1C (stereo not drawn),odorant receptor agonist call,OR51I2 (Homo sapiens),inactive
same,odorant receptor agonist call,OR51J1 (Homo sapiens),inactive
same,odorant receptor agonist call,OR51L1 (Homo sapiens),inactive
same,odorant receptor agonist call,OR51M1 (Homo sapiens),inactive
same,odorant receptor agonist call,OR51Q1 (Homo sapiens),inactive
same,odorant receptor agonist call,OR51S1 (Homo sapiens),inactive
same,odorant receptor agonist call,OR51V1 (Homo sapiens),inactive
same,odorant receptor agonist call,OR52A1 (Homo sapiens),inactive
same,odorant receptor agonist call,OR52A5 (Homo sapiens),inactive
same,odorant receptor agonist call,OR52B2 (Homo sapiens),inactive
same,odorant receptor agonist call,OR52B4 (Homo sapiens),inactive
same,odorant receptor agonist call,OR52B6 (Homo sapiens),inactive
same,odorant receptor agonist call,OR52D1 (Homo sapiens),inactive
same,odorant receptor agonist call,OR52E1 (Homo sapiens),inactive
same,odorant receptor agonist call,OR52E2 (Homo sapiens),inactive
same,odorant receptor agonist call,OR52E4 (Homo sapiens),inactive
same,odorant receptor agonist call,OR52E6 (Homo sapiens),inactive
CCCCCCC(C)=O,odorant receptor agonist call,OR51L1 (Homo sapiens),inactive
same,odorant receptor agonist call,OR52D1 (Homo sapiens),inactive
CCCCCCCCCCCC=O,odorant receptor agonist call,OR52D1 (Homo sapiens),inactive
CC(=O)CCC=C(C)C,odorant receptor agonist call,OR52D1 (Homo sapiens),active
CCCCCCO,odorant receptor agonist call,OR51L1 (Homo sapiens),inactive
same,odorant receptor agonist call,OR52D1 (Homo sapiens),inactive
CCCCCCCCC(=O)O,odorant receptor agonist call,OR51L1 (Homo sapiens),inactive
same,odorant receptor agonist call,OR52A1 (Homo sapiens),inactive
same,odorant receptor agonist call,OR52B2 (Homo sapiens),inactive
same,odorant receptor agonist call,OR52D1 (Homo sapiens),active
